Test results published in ChEMBL document CHEMBL4177542, “A New Combination of a Pleuromutilin Derivative and Doxycycline for Treatment of Multidrug-Resistant Acinetobacter baumannii” (J Med Chem, 2017).
Values after ≈ are worked out from the molar mass of the structure shown.

Legend:
Vero = assay: Cytotoxicity against African green monkey Vero cells after 72 hrs by MTT assay; assay type: cell-based, Chlorocebus sabaeus
Method in brief: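 Vero (ATCC CCL-81) cells in Eagle's MEM with 10% FBS and penicillin-streptomycin, in 96-well plates. Serial dilutions from 0.78 to 200 μg/mL. Tunicamycin, colistin or tobramycin as controls on each plate. Viability by MTT, giving IC50.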

Acinetobacter baumannii [1] = assay: Growth inhibition of Acinetobacter baumannii ATCC 19606 after 48 hrs by resazurin dye based microdilution method; assay type: functional
Method in brief: (§1)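 A. baumannii ATCC 19606 grown in tryptic soy broth, 37 °C with shaking, to mid-log (OD 0.5). Cultures treated with serial dilutions of inhibitor (DMSO stock 1 mg/100 μL), 48 h at 37 °C. Resazurin then added, 1 h at 37 °C with shaking. MIC is the lowest concentration staying blue; MBC is blue retained over 4 h, with CFU plating if needed (99.9% kill).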

Acinetobacter baumannii [2] = assay: Bactericidal activity against multidrug-resistant Acinetobacter baumannii ATCC BAA 18002 after 48 hrs by resazurin dye based broth microdilution method; assay type: functional; settings: for MBC: read-out: MBC99.9
Method in brief: (§2)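 Broth microdilution in tryptic soy broth. Mid-log cultures (OD600 0.5) treated with serial dilutions from a DMSO stock (1 mg per 100 μL) for 48 h at 37 °C. Resazurin (stock 0.02%) then added for 1 h at 37 °C. MIC is the lowest concentration staying blue; MBC is blue retained over 4 h (99.9% kill), with CFU plating when needed.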

Acinetobacter baumannii [3] = assay: Growth inhibition of multidrug-resistant Acinetobacter baumannii ATCC BAA 18002 after 48 hrs by resazurin dye based broth microdilution method; assay type: functional; method in brief: as §2
Acinetobacter baumannii [4] = assay: Bactericidal activity against Acinetobacter baumannii ATCC 19606 after 48 hrs by resazurin dye based microdilution method; assay type: functional; settings: for MBC: ATCC 19606 = CIP 70.34 = JCM 6841, 48 h, read-out: MBC99.9; method in brief: as §1
Acinetobacter baumannii [5] = assay: Potentiation of doxycycline-induced antimicrobial activity against Acinetobacter baumannii ATCC 19606 at 0.78 ug/ml in presence of 0.025 ug/ml doxycycline by microdilution broth checkerboard method; assay type: functional, ATCC 19606 = CIP 70.34 = JCM 6841
Method in brief: (§3)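 A. baumannii ATCC 19606 in a broth microdilution checkerboard with doxycycline, 96 concentration combinations. ΣFIC = C_A/MIC_A + C_B/MIC_B, taken for wells at the growth/no-growth interface; ΣFIC <0.5 counts as synergy.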

Acinetobacter baumannii [6] = assay: Potentiation of doxycycline-induced antimicrobial activity against Acinetobacter baumannii ATCC 19606 at 1.56 ug/ml in presence of 0.05 ug/ml doxycycline by microdilution broth checkerboard method; assay type: functional, ATCC 19606 = CIP 70.34 = JCM 6841; method in brief: as §3
[7] = Half life in Sprague-Dawley rat liver microsomes at 500 ng/ml by LC/MS analysis; assay type: ADME, microsome
Method in brief: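 Pooled Sprague-Dawley rat liver microsomes at 1 mg/mL protein in 100 mM phosphate, pH 7.4. Compound at 500 ng/mL final; verapamil as positive control. Pre-equilibrated 5 min at 37 °C, then 1 mM NADPH added. Triplicate samples at 0, 5, 10, 20, 30, 45 and 60 min, quenched in 4 volumes of cold methanol, analysed by LC-MS.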

[8] = Solubility of the compound in water at 10 mg after 24 hrs by HPLC based shake flask method; assay type: physicochemical
Acinetobacter baumannii [9] = assay: Antibacterial activity against Acinetobacter baumannii ATCC 19606 infected in C57BL/6 mouse assessed as survival rate at 6 mg/kg, ip administered as single dose measured for 5 days (reference value: <20%); assay type: functional; settings: ATCC 19606 = CIP 70.34 = JCM 6841, ip, 120 h
Method in brief: (§4)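 C57BL/6 mice (n = 5 per group; 4 untreated controls) infected intraperitoneally with A. baumannii ATCC19606 grown at 37 °C and collected by centrifugation, at a dose giving 75% death. Single intraperitoneal dose (2 to 60 mg/kg) given 1 h after infection. Mice monitored for 5 days, with death as the end point; survival rate recorded.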

Klebsiella pneumoniae [10] = assay: Growth inhibition of Klebsiella pneumoniae ATCC 8047 after 48 hrs by resazurin dye based microdilution method; assay type: functional; settings: ATCC 8047, 48 h; method in brief: as §2
Klebsiella pneumoniae [11] = assay: Bactericidal activity against Klebsiella pneumoniae ATCC 8047 after 48 hrs by resazurin dye based microdilution method; assay type: functional; settings: ATCC 8047, 48 h, read-out: MBC99.9; method in brief: as §2
Escherichia coli [12] = assay: Growth inhibition of Escherichia coli ATCC 10798 after 48 hrs by resazurin dye based microdilution method; assay type: functional; settings: ATCC 10798, 48 h; method in brief: as §2
Escherichia coli [13] = assay: Bactericidal activity against Escherichia coli ATCC 10798 after 48 hrs by resazurin dye based microdilution method; assay type: functional; settings: ATCC 10798, 48 h, read-out: MBC99.9; method in brief: as §2
Pseudomonas aeruginosa [14] = assay: Growth inhibition of Pseudomonas aeruginosa ATCC 27853 after 48 hrs by resazurin dye based microdilution method; assay type: functional; settings: ATCC 27853, 48 h; method in brief: as §2
Pseudomonas aeruginosa [15] = assay: Bactericidal activity against Pseudomonas aeruginosa ATCC 27853 after 48 hrs by resazurin dye based microdilution method; assay type: functional; settings: ATCC 27853, 48 h, read-out: MBC99.9; method in brief: as §2
Staphylococcus aureus [16] = assay: Growth inhibition of Staphylococcus aureus ATCC 25923 after 48 hrs by resazurin dye based microdilution method; assay type: functional; settings: ATCC 25923, 48 h; method in brief: as §2
Staphylococcus aureus [17] = assay: Bactericidal activity against Staphylococcus aureus ATCC 25923 after 48 hrs by resazurin dye based microdilution method; assay type: functional; settings: ATCC 25923, 48 h, read-out: MBC99.9; method in brief: as §2
Acinetobacter baumannii [18] = assay: Synergistic antibacterial activity against Acinetobacter baumannii ATCC 19606 infected in C57BL/6 mouse assessed as increase in survival rate at compound to doxycycline ratio of 35:1 administered ip as single dose measured for 5 days; assay type: functional; settings: ATCC 19606 = CIP 70.34 = JCM 6841, ip, 120 h; method in brief: as §4
[19] = Chlorocebus sabaeus, Vero, 72 h, read-out: IC50
[20] = ATCC 19606 = CIP 70.34 = JCM 6841, 48 h
[21] = ATCC 19606 = CIP 70.34 = JCM 6841

Compound | IC50 (Vero; [19]) | MIC (Acinetobacter baumannii [1]; [20]) | MBC (Acinetobacter baumannii [2]) | MIC (Acinetobacter baumannii [3]; ATCC BAA 18002, 48 h) | MBC (Acinetobacter baumannii [4]) | also measured
CCCCCCCCCCCCC/C=C/C(=O)N[C@H]1[C@H](O[C@H]2O[C@H](CO)[C@@H](O)[C@H](O)[C@H]2NC(C)=O)O[C@H](CC(O)[C@H]2O[C@@H](n3ccc(=O)[nH]c3=O)[C@H](O)[C@@H]2O)[C@H](O)[C@@H]1O (stereo partly drawn) | 0.2 µg/mL (≈ 0.237 µM) |  |  |  |  | 
C=C[C@]1(C)C[C@@H](OC(=O)CSC(C)(C)CNC(=O)[C@H](NC(=O)CN)C(C)C)[C@]2(C)[C@H](C)CC[C@]3(CC[C@@H](O)[C@H]32)[C@@H](C)[C@@H]1O |  | 3.13 µg/mL (≈ 5.02 µM) | > 12.5 µg/mL | 3.13 µg/mL (≈ 5.02 µM) |  | 
C=C[C@]1(C)C[C@@H](OC(=O)CSC(C)(C)CNC(=O)[C@H](NCCN)C(C)C)[C@]2(C)[C@H](C)CC[C@]3(CC[C@@H](O)[C@H]32)[C@@H](C)[C@@H]1O |  |  | > 12.5 µg/mL | 3.15 µg/mL (≈ 5.16 µM) |  | 
C=C[C@]1(C)C[C@@H](OC(=O)CSC(C)(C)CNC(=O)[C@H](N)C(C)C)[C@]2(C)[C@H](C)CC[C@]3(CCC(=O)[C@H]32)[C@@H](C)[C@@H]1O [VALNEMULIN] | 14.9 µg/mL (≈ 26.4 µM) | 3.13 µg/mL (≈ 5.54 µM) | 25 µg/mL (≈ 44.3 µM) | 6.25 µg/mL (≈ 11.1 µM) | 12.5 µg/mL (≈ 22.1 µM) | fractional inhibitory concentration index (FICI) (Acinetobacter baumannii [5]): 0.375; fractional inhibitory concentration index (FICI) (Acinetobacter baumannii [6]): 0.375; t1/2 [7]: 34.8 s; solubility [8]: Soluble
COLISTIN [listing 1 of 2 here] |  |  |  |  |  | IC50 (Vero; vero): > 200 µg/mL
COLISTIN [listing 2 of 2 here] |  |  |  |  |  | MIC (Acinetobacter baumannii [1]; [21]): 3.13 µg/mL; MBC99.9 (Acinetobacter baumannii [2]): 25 µg/mL; MBC99.9 (Acinetobacter baumannii [4]; [21]): 6.25 µg/mL; MIC (Acinetobacter baumannii [3]): > 12.5 µg/mL
NC[C@H]1O[C@H](O[C@H]2[C@H](O)[C@@H](O[C@H]3O[C@H](CO)[C@@H](O)[C@H](N)[C@H]3O)[C@H](N)C[C@@H]2N)[C@H](N)C[C@@H]1O [TOBRAMYCIN] | > 200 µg/mL | 6.25 µg/mL (≈ 13.4 µM) | > 25 µg/mL | > 25 µg/mL | 12.5 µg/mL (≈ 26.7 µM) | survival at 6 mg/kg (Acinetobacter baumannii [9]): 100%
C[C@H]1c2cccc(O)c2C(=O)C2=C(O)[C@]3(O)C(=O)C(C(N)=O)=C(O)[C@@H](N(C)C)[C@@H]3[C@@H](O)[C@@H]21.O [DOXYCYCLINE] |  | 0.3 µg/mL |  | > 25 µg/mL | 0.4 µg/mL | MIC (Klebsiella pneumoniae [10]): 0.25 µg/mL; MBC (Klebsiella pneumoniae [11]): 0.78 µg/mL; MIC (Escherichia coli [12]): 3.13 µg/mL; MBC (Escherichia coli [13]): 6.25 µg/mL; MIC (Pseudomonas aeruginosa [14]): 12.5 µg/mL; MBC (Pseudomonas aeruginosa [15]): 25 µg/mL; MIC (Staphylococcus aureus [16]): 3.13 µg/mL; MBC (Staphylococcus aureus [17]): 12.5 µg/mL; ED50 (Acinetobacter baumannii [18]): < 2 mg/kg
